From publication PMC11338093 (ESMO Open, 2024)

How the values were obtained:
[1] = system: adults with refractory solid tumors or lymphoma; conditions: monotherapy phase I trial; cited from earlier work
[2] = APG-1387 monotherapy phase I trial: plasma pharmacokinetics; format: in vivo, human
[3] = system: subjects with advanced solid tumors; test: APG-1387 monotherapy phase I trial: safety; format: in vivo, human
Summary of the method: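 3+3 escalation of 0.3, 0.6, 4.0, 7.0, 12, 20, 30 and 45 mg, given as 30-min i.v. infusion on D1/8/15 with a 1-week rest per 28-day cycle. Safety was monitored by vitals, examination, haematology, biochemistry, thyroid, coagulation and ECG. AEs were graded by CTCAE 4.0 from consent to 90 days after last dose. DLTs were predefined drug-related grade ≥3–4 toxicities in cycle 1. MTD was the level below that with DLTs in ≥2 of 6 subjects.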

[4] = system: IFN-γ, IL-12/IL-23p40, IL-5, and IL-6; test: Combination trial: plasma cytokines; format: in vivo, human; conditions: 4 and 24 h after APG-1387 dosing, 16 subjects
Summary of the method: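 Combination regimen: toripalimab 240 mg i.v. Q3W with the test compound i.v. weekly on D1/8 or D1/8/15. Plasma was collected on C1D1 pre-dose, at 4 and 24 h after the first test compound dose, and on C2D1 and C3D1 before toripalimab. Cytokines were measured by Meso Scale Discovery assay. Post-dose IFN-γ, IL-12, IL-5 and IL-6 were normalised to each subject's baseline.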

[5] = system: NK cell (CD3, −CD16+, and CD56+) populations; test: Combination trial: peripheral blood lymphocyte subsets by flow cytometry; format: in vivo, human
Summary of the method: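 Combination regimen: toripalimab 240 mg i.v. Q3W plus test compound i.v., either 20–30 mg on D1/8 (3+3 stage) or 45 mg on D1/8/15 (second stage). Peripheral blood (3 ml) was drawn on C1D1, C2D1, C3D1 and at end of treatment. Lymphocyte subsets were analysed by flow cytometry. Post-dose cell proportions were divided by each subject's baseline.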

advanced solid tumors = test: APG-1387 monotherapy phase I trial: antitumor activity; format: in vivo, human
[6] = system: patients with advanced solid tumors; conditions: cited from earlier work
[7] = 28 participants, 30- and 45-mg groups

CC[C@H](NC(=O)[C@H](C)NC)C(=O)N1C[C@@H](O)C[C@H]1Cc1c(-c2[nH]c3cc(F)ccc3c2C[C@@H]2C[C@H](O)CN2C(=O)[C@H](CC)NC(=O)[C@H](C)NC)[nH]c2cc(F)ccc12 [birinapant]
CR or PR [1]: no participant had a CR or PR | Subjects with best response of SD [1]: 28%

CN[C@@H](C)C(=O)N[C@H]1CN(S(=O)(=O)c2cccc(S(=O)(=O)N3CC[C@H]4CC[C@@H](C(=O)NC(c5ccccc5)c5ccccc5)N4C(=O)[C@@H](NC(=O)[C@H](C)NC)C3)c2)CC[C@H]2CC[C@@H](C(=O)NC(c3ccccc3)c3ccccc3)N2C1=O [APG-1387]
Increase of Cmax and AUC0-t with dose ([2]; 0.3-45 mg): approximately dose-proportional | Accumulation after multiple dosing ([2]; QW dosing schedule): No significant accumulation | Mean rate of clearance ([2]; range across doses): 15.9 to 60.7 L/h | Mean steady-state volume of distribution (Vss) ([2]; range across doses): 10.1 to 60.1 L | Mean terminal half-life ([2]; range across doses): 44.5 to 672 min | Median time to maximum plasma concentration (Cmax) ([2]; range across doses, QW i.v. infusion 30 min): 0.25 to 0.50 h | Dose-limiting toxicities (DLT) ([3]; 0.3-45 mg i.v. D1/8/15 of 28-day cycle, 28 subjects): no DLT occurred | Subjects with TRAEs ([3]; 28 participants): 21.4% | TRAE pruritus ([3]; 28 participants, 20-mg group): 3.6% | TRAE elevated ALT [3, 7]: 7.1% | TRAE elevated AST [3, 7]: 7.1% | TRAE asthenia ([3]; 28 participants, 45-mg group): 3.6% | TRAE facial-nerve disorder ([3]; 28 participants, all in 45-mg group): 10.7% | Participants with grade ≥3 TRAE (ALT elevation) ([3]; 28 subjects): 3.6% | Any TRAE, All grade ([3]; all doses, n = 28): 6 (21·4) n (%) | Any TRAE, Grade ≥3 ([3]; all doses, n = 28): 1 (3·6) n (%) | TRAE Alanine aminotransferase elevation, All grade ([3]; all doses, n = 28): 2 (7·1) n (%) | TRAE Alanine aminotransferase elevation, Grade ≥3 ([3]; all doses, n = 28): 1 (3·6) n (%) | TRAE Amylase elevation, All grade ([3]; all doses, n = 28): 0 (0) n (%) | TRAE Amylase elevation, Grade ≥3 ([3]; all doses, n = 28): 0 (0) n (%) | TRAE Aspartate aminotransferase elevation, All grade ([3]; all doses, n = 28): 2 (7·1) n (%) | TRAE Aspartate aminotransferase elevation, Grade ≥3 ([3]; all doses, n = 28): 0 (0) n (%) | TRAE Asthenia, All grade ([3]; all doses, n = 28): 1 (3·6) n (%) | TRAE Asthenia, Grade ≥3 ([3]; all doses, n = 28): 0 (0) n (%) | TRAE Blood creatinine elevation, All grade ([3]; all doses, n = 28): 0 (0) n (%) | TRAE Blood creatinine elevation, Grade ≥3 ([3]; all doses, n = 28): 0 (0) n (%) | TRAE Decreased appetite, All grade ([3]; all doses, n = 28): 0 (0) n (%) | TRAE Decreased appetite, Grade ≥3 ([3]; all doses, n = 28): 0 (0) n (%) | TRAE Facial-nerve disorder, All grade ([3]; all doses, n = 28): 3 (10·7) n (%) | TRAE Facial-nerve disorder, Grade ≥3 ([3]; all doses, n = 28): 0 (0) n (%) | TRAE Headache, All grade ([3]; all doses, n = 28): 0 (0) n (%) | TRAE Headache, Grade ≥3 ([3]; all doses, n = 28): 0 (0) n (%) | TRAE Hypoesthesia, All grade ([3]; all doses, n = 28): 0 (0) n (%) | TRAE Hypoesthesia, Grade ≥3 ([3]; all doses, n = 28): 0 (0) n (%) | TRAE Hypogeusia, All grade ([3]; all doses, n = 28): 0 (0) n (%) | TRAE Hypogeusia, Grade ≥3 ([3]; all doses, n = 28): 0 (0) n (%) | TRAE Hypothyroidism, All grade ([3]; all doses, n = 28): 0 (0) n (%) | TRAE Hypothyroidism, Grade ≥3 ([3]; all doses, n = 28): 0 (0) n (%) | TRAE Immune-mediated pancreatitis, All grade ([3]; all doses, n = 28): 0 (0) n (%) | TRAE Immune-mediated pancreatitis, Grade ≥3 ([3]; all doses, n = 28): 0 (0) n (%) | TRAE Infusion site reaction, All grade ([3]; all doses, n = 28): 0 (0) n (%) | TRAE Infusion site reaction, Grade ≥3 ([3]; all doses, n = 28): 0 (0) n (%) | TRAE Leukopenia, All grade ([3]; all doses, n = 28): 0 (0) n (%) | TRAE Leukopenia, Grade ≥3 ([3]; all doses, n = 28): 0 (0) n (%) | TRAE Lipase elevation, All grade ([3]; all doses, n = 28): 0 (0) n (%) | TRAE Lipase elevation, Grade ≥3 ([3]; all doses, n = 28): 0 (0) n (%) | TRAE Platelet count decrease, All grade ([3]; all doses, n = 28): 0 (0) n (%) | TRAE Platelet count decrease, Grade ≥3 ([3]; all doses, n = 28): 0 (0) n (%) | TRAE Pruritus, All grade ([3]; all doses, n = 28): 1 (3·6) n (%) | TRAE Pruritus, Grade ≥3 ([3]; all doses, n = 28): 0 (0) n (%) | TRAE Rash, All grade ([3]; all doses, n = 28): 0 (0) n (%) | TRAE Rash, Grade ≥3 ([3]; all doses, n = 28): 0 (0) n (%) | Maximum tolerated dose (MTD) ([3]; doses up to 45 mg): not reached | Subjects with treatment-emergent adverse events ([3]; safety population, 28 participants): 89.3% | Plasma levels of IFN-γ, IL-12/IL-23p40, IL-5, and IL-6 [4]: significantly increased | NK cell populations in peripheral blood ([5]; 45-mg dose of APG-1387, combination trial): increased | NK cell populations in peripheral blood ([5]; low doses of APG-1387, combination trial): did not change significantly | Disease control rate (DCR) (advanced solid tumors; 23 participants): 21.7% | Best overall response: Complete response (advanced solid tumors; n 23): 0 (0) n (%) | Best overall response: Partial response (advanced solid tumors; n 23): 0 (0) n (%) | Best overall response: Progressive disease (advanced solid tumors; n 23): 18 (78·3) n (%) | Best overall response: Stable disease (advanced solid tumors; n 23): 5 (21·7) n (%) | Disease control rate (advanced solid tumors; n 23): 5 (21·7) n (%) | Objective response rate (advanced solid tumors; n 23): 0 (0) n (%) | Duration of SD with tumor reduction (advanced solid tumors; one individual with CRC, 20-mg group): 16 weeks

CN[C@@H](C)C(=O)N[C@H](C(=O)N1CCC[C@H]1c1nc(C(=O)c2ccc(F)cc2)cs1)C1CCCCC1 [LCL161]
Cytokine release syndrome (CRS) ([6]; high doses of 1800, 2100, and 3000 mg): grade 3-4 cytokine release syndrome | CR or PR ([6]; monotherapy phase I trial): no participant had a CR or PR | Subjects with best response of SD ([6]; monotherapy phase I trial): 19%
